Only some compounds are listed: those with a hit (about 2.9% of all), similar ones and a draw of the others.
HTRA1 inhibitor: inhibitors of human serine peptidase HTRA1 | Q92743 | recombinant HTRA1, FP-rhodamine activity-based probe, fluorescence polarization | inhibition, % at 5.96 µM | 0.5% of 340,000 active | AID 504803; in the data active = inhibition above about 36%;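 note: 0% = enzyme with DMSO and 100% = wells lacking enzyme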
PRMT1 FP inh: PRMT1 (human) inhibition, primary screen; Q99873; recombinant PRMT1, activity-based probe fluorescence polarization; inhibition, % at 2.79 µM; 1.3% of 370,000 active; AID 652257;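 active = inhibition above about 21% made by adding two undisclosed values, limit read from the data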
Target sequence (Q99873 whole entry, looked up): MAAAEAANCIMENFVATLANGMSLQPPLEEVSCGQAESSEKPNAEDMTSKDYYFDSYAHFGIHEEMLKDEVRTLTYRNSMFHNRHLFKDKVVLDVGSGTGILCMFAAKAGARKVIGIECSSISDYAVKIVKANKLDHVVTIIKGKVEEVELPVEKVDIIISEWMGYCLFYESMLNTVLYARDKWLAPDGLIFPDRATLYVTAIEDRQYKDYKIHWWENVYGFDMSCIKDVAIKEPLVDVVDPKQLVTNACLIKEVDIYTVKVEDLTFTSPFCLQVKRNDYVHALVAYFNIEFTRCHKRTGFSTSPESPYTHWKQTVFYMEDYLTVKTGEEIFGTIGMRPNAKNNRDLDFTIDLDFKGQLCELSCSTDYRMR
mABHD4 FP: inhibitors of mouse ABHD4. Q8VD66. purified mABHD4, FP-Rh probe fluorescence polarization. inhibition, % at 8.92 µM. 0.54% of 370,000 active;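 active = inhibition exceeding the mean over every tested compound plus 3 SD, cut at about 30% in these data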;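 note: 0% = plate median of compound wells and 100% = S159A mutant with DMSO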
Target sequence (Q8VD66 whole entry, looked up): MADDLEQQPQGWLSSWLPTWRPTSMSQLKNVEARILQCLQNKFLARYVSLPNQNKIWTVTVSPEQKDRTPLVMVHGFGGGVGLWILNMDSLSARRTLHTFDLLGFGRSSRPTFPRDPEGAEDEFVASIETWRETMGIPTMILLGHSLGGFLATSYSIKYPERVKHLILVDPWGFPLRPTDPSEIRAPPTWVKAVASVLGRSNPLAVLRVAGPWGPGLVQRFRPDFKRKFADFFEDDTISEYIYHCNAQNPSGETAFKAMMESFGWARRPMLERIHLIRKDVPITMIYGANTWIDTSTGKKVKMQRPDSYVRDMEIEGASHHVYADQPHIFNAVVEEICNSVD
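System: mouse ABHD4 enzyme, wild type / Medium: HEPES pH 7.0, NaCl, Pluronic buffer / Reagent: FP-Rh activity-based fluorescent probe / Control set: S159A mutant high control, sample median low control / Detection: fluorescence polarization with parallel and perpendicular emission, 525/598 nm / Schedule: 45 min + 60 min at 25 °C / Compound dosing: 8.92 µM, single dose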
SIAE primary: human SIAE inhibition, primary screen | Q9HAT2 | AID 1053197 | inhibition, % at 9.66 µM | SIAE FP-Rh probe binding, fluorescence polarization | 0.69% of 370,000 active;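 active = inhibition above a cutoff: mean of compounds within the control limits plus 3 SD of those, cut at about 17% in these data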;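 note: 0% = plate median of compound wells and 100% = probe without SIAE protein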
TCR-CD3 inh: human TCR-CD3 binding inhibition | TAMRA-labeled TCR probe fluorescence, biochemical | 0.37% of 360,000 active | inhibition, % at 9.4 µM; in the data active = inhibition above about 19%;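 note: recombinant mutant TCR 2C K166C tagged with TAMRA read by polarization; 0% = receptor in buffer alone and 100% = receptor with positive control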
ATG4B inh: inhibitors of human ATG4B cysteine protease | inhibition, % at 8.33 µM | Q9Y4P1 | 0.51% of 340,000 active | ATG4B cleavage of LC3-PLA2, NBD-HPC fluorescence, 1 h | AID 504462; in the data active = inhibition above about 40%
SIAE inh conf: human SIAE inhibition, confirmation; shares compounds with SIAE primary; SIAE FP-Rh activity-based probe, fluorescence polarization; inhibition, % at 9.66 µM; 13% of 2,300 active;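 active = mean inhibition of the replicates above the hit cutoff set in the primary screen, cut at about 17% in these data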;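 note: 0% = SIAE with DMSO and probe and 100% = probe without SIAE; inhibitors lower polarization as more probe stays unbound to SIAE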
* hit, by the source's call; x = no result shown.

SMILES	HTRA1 inhibitor	PRMT1 FP inh	mABHD4 FP	SIAE primary	TCR-CD3 inh	ATG4B inh	SIAE inh conf
CN1OC[C@@H]2CN3C(=NCCc4ccccc4)Sc4ccccc4[C@@H]3C[C@@H]21	x	19.2	0.3	2.6	3.3	x	x
CCOC(=O)c1sc(Nc2nc3ccc(OC)cc3s2)cc1C	1.0	-0.8	12.2	34.5*	1.1	-6.8	-8.8
CCC1C2CN(C(C)=O)CC=C2C(C#N)=C(N)C1(C#N)C#N (configuration not stated)	-0.7	4.7	0.1	0.1	2.2	-5.7	x
CCCC(=O)Nc1ccc2oc(-c3cncc(Br)c3)nc2c1	4.4	-2.9	0.7	2.1	-3.4	-2.4	x
Cc1cccc(NC(=O)CN2CCN(C(=O)C(C)Oc3ccc(C#N)cc3)CC2)c1C (configuration not stated)	2.0	-4.9	-1.2	20.1*	6.0	-5.2	5.8
CC(C)c1cc(C(C)C)c(S(=O)(=O)N2CCCC(C(=O)NCc3cccs3)C2)c(C(C)C)c1 (configuration not stated)	x	1.4	-6.0	-6.0	x	x	x
C=CCNC(=O)C(=O)NCC1CCCN1S(=O)(=O)c1cccs1 (configuration not stated)	-3.1	-1.0	2.5	19.8*	4.6	-1.5	4.7
O=C(NC(=S)N(Cc1ccccc1)Cc1ccccc1)c1ccccc1F	-12.2	3.6	2.5	78.7*	-4.1	12.2	-1.8
COc1cccc(/C=N/Nc2nc(Nc3ccc([N+](=O)[O-])cc3)nc(N3CCCC3)n2)c1O	x	3.8	7.9	19.0*	-2.1	4.2	-7.9
FC(F)(F)c1nnc2ccc(N3CCCCC3)nn12	x	-0.6	6.0	-1.4	1.4	-8.4	x
COC(=O)CSc1nnc(-c2cc(-c3ccccc3)n[nH]2)n1N	x	9.1	1.4	-3.0	x	x	x
CCCC[C@H]1C2CC(OC(=O)Nc3ccc(C#N)cc3)C(C2)[C@H]2CCCCN21 (some centres not stated)	x	1.2	-3.5	-0.2	x	x	x
CCN1CCN(C(=O)c2ccc(N3CC4CC(C3)c3cccc(=O)n3C4)c(NC(=O)c3cc(OC)cc(OC)c3)c2)CC1 (configuration not stated)	-5.1	1.7	6.6	26.5*	0.0	3.1	3.6
CN1CCCN(S(=O)(=O)c2ccc3c(c2)CCC(=O)N3)CC1	x	4.0	5.6	3.5	x	x	x
COc1cccc(Nc2nc3ccc(OC)cc3s2)c1	9.4	-3.0	7.2	19.7*	-3.9	-12.8	3.0
O=C1CCN(Cc2ccc(O)cc2)CCN1[C@H](CO)Cc1ccccc1	0.9	1.0	5.2	17.6*	2.6	-6.1	1.1
CCn1cc(C(=O)OCC(=O)N(C)Cc2ccccc2)c(=O)c2ccc(C)nc21	1.4	-1.9	2.6	-2.3	5.9	-2.1	x
O=C1/C(=C\c2ccco2)SC(=S)N1c1ccccc1	11.5	14.3	18.4	24.8*	1.5	4.3	3.9
C=CCNC(=S)N(C)[C@H]1C[C@H]2c3cc(-c4ccccc4C)ccc3CCN2C[C@H]1[C@H](C)O	x	11.6	-2.9	-2.0	-3.4	x	x
COc1ccc(C2CC(c3ccccc3)=NN2c2ccc(/C=N/NC(=O)c3ccncc3)cc2)cc1 (configuration not stated)	3.7	-1.4	11.4	17.2*	0.6	9.1	7.1
O=C(COc1ccc2ccccc2c1)Nc1nc2ccccc2[nH]1	-1.6	1.1	-0.5	-6.8	-2.6	3.8	x
Cc1ccc(-n2c(SCC(=O)Nc3ccccc3-c3ccccc3)nnc2-c2cccs2)cc1	x	-2.8	-13.5	-8.5	x	x	x
Cc1cccc(/C(N)=N/OC(=O)c2ccc(F)cc2)c1	2.3	2.3	2.9	20.5*	-2.7	1.5	-1.0
CN(CCO)c1ccc2c(c1)Oc1ccccc1CN(Cc1cn(Cc3cccc(C(F)(F)F)c3)nn1)S2(=O)=O	x	-0.3	-0.4	1.2	x	x	x
CC1(C)CC(=O)C2=C(C1)N1C(=C(C#N)C2c2ccc(Cl)cc2)N=C(N)c2ccccc21 (configuration not stated)	-42.0	10.8	22.6	20.1*	-8.9	0.2	1.3
SMILES	HTRA1 inhibitor	PRMT1 FP inh	mABHD4 FP	SIAE primary	TCR-CD3 inh	ATG4B inh	SIAE inh conf
CC(=O)c1ccc(NC(=S)Nc2cccc3ccccc23)cc1	7.8	2.5	14.4	31.7*	-6.3	-0.1	1.0
Cc1ccc(S(=O)(=O)Nc2cccc(C(=O)N3CCN(c4ccccc4O)CC3)c2)cc1F	-14.9	-2.2	3.6	20.9*	-4.0	-4.0	-4.2
C=CCc1cccc(CNc2nc3ccccc3n2CCC)c1O	-2.2	1.7	-4.3	19.4*	-3.2	16.5	11.0
COc1cc2c(cc1NC(=O)CSc1nnc(-c3cccc(Cl)c3)n1Cc1ccco1)oc1ccccc12	x	5.1	-1.6	2.2	x	x	x
NC(=O)COC(=O)C12CC3CC(CC(O)(C3)C1)C2	2.3	-1.3	-0.3	-2.1	2.5	-1.1	x
COc1ccc(NC(=O)N(C)C[C@H]2Oc3ccc(NS(=O)(=O)c4ccc(F)cc4)cc3C(=O)N([C@H](C)CO)C[C@@H]2C)cc1	-5.1	-1.8	10.4	17.7*	5.3	1.2	2.6
NC(=O)c1ncn([C@@H]2O[C@H](C(=O)N[C@H](Cc3c[nH]c4ccccc34)C(=O)N3CCN(C(=O)N4CCOCC4)CC3)[C@@H](O)[C@H]2O)n1	x	1.5	9.1	52.0*	1.6	x	33.4*
O=C(CSc1nnc(SCc2cccc3ccccc23)s1)N/N=C/c1c[nH]c2ccccc12	-27.7	-1.6	-8.4	29.7*	7.8	-3.7	-0.5
CCOC(=O)CCC(=O)N1CCOCCN(C(=O)CCC(=O)OCC)CCOCC1	-0.2	-0.4	4.3	18.5*	8.0	-3.0	6.4
Cc1cc(C)cc(C(=O)NC(CC(N)=O)c2ccc(N3CCN(c4ccccc4)CC3)c([N+](=O)[O-])c2)c1 (configuration not stated)	-1.9	-2.7	-3.1	21.5*	-4.4	-15.2	6.4
O=C1CC(N2CCN(c3nc4ccccc4s3)CC2)C(=O)N1Cc1cccs1 (configuration not stated)	-5.3	1.8	-8.1	0.9	3.6	0.3	x
FC(F)(F)c1cccc(NC(=S)NC(c2ccccc2)c2ccccc2)c1	-46.0	-1.8	-62.4	-126.5	-2.8	11.2	x
O=C(O)[C@@H]1CCCN1C(=O)c1ccccc1N1C(=O)[C@@H]2Cc3c([nH]c4ccccc34)C(c3cccc(Cl)c3)N2C1=O (some centres not stated)	-13.3	4.9	-24.1	43.9*	14.9	-3.2	-11.2
O=C(NCCO)C1(C(=O)C2CC2)CC(c2ccccc2C(F)(F)F)=NO1 (configuration not stated)	x	-0.2	2.6	-3.2	x	x	x
COc1ccc(/C=C2\CCC(C3CCCC3)C2=O)cc1Cn1nc(C)cc1C (configuration not stated)	1.8	-3.3	0.6	1.5	5.5	34.9	x
Oc1ccccc1-c1nc2c3ccccc3c3ccccc3c2[nH]1	-21.2	-0.9	-19.2	26.6*	3.6	-18.1	-2.3
Cc1cc(C)c2[nH]c(C(=O)Nc3ccc4c(c3)OCO4)cc2c1	8.6	-2.1	12.1	17.7*	0.7	4.2	-0.3
Cn1nc([N+](=O)[O-])c(C(C#N)c2nc3ccccc3n2C)c(Cl)c1=O (configuration not stated)	21.0	19.2	22.9	27.3*	9.2	28.4	9.0
COc1ccc(Cn2ccnc2CO)cc1[N+](=O)[O-]	0.3	-6.4	-1.9	18.7*	4.2	-0.8	3.0
CN1CCN(C2=C(NS(=O)(=O)c3ccccc3)C(=O)c3ccccc3C2=O)CC1	3.1	x	x	x	x	-7.5	x

Screening results from PubChem.
